Measurements: ChEMBL document CHEMBL1140343, “3-Alkylamino-4H-1,2,4-benzothiadiazine 1,1-dioxides as ATP-sensitive potassium channel openers: effect of 6,7-disubstitution on potency and tissue selectivity” (J Med Chem, 2005)

What was measured:
[1] = species: Rattus norvegicus; assay: Percent residual insulin release in rat pancreatic islets upon incubation with the compound (0.1 uM) at 37 degree C for 90 mins; type: functional
Procedure, shortened: (§1)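 Islets isolated by collagenase digestion from fed Wistar rats (180–220 g); groups of 10 preincubated 30 min at 37 °C in bicarbonate-buffered salt medium with 2.8 mM glucose and 0.5% albumin, gassed O2/CO2 95:5. Then incubated 90 min at 37 °C with 16.7 mM glucose plus drug. Insulin measured by radioimmunoassay; release expressed as % of drug-free 16.7 mM glucose control. IC50 estimated.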

[2] = species: Rattus norvegicus; assay: Concentration required to inhibit insulin release in rat pancreatic islets by 50% upon incubation with the compound at 37 degree C for 90 mins; type: functional, organism-based; conditions: 1.5 h; procedure, shortened: as §1
[3] = species: Rattus norvegicus; assay: Percent residual insulin release in rat pancreatic islets upon incubation with the compound (10 uM) at 37 degree C for 90 mins; type: functional; procedure, shortened: as §1
[4] = species: Rattus norvegicus; assay: Ratio of EC50 required to relax KCl induced rat aorta ring contractions to that of IC50 required to inhibit insulin release in rat pancreatic islets; type: functional
[5] = species: Rattus norvegicus; assay: Percent residual insulin release in rat pancreatic islets upon incubation with the compound (1 uM) at 37 degree C for 90 mins; type: functional; procedure, shortened: as §1
[6] = species: Rattus norvegicus; assay: Concentration required to relax KCl induced rat aorta ring contractions by 50% upon incubation with the compound at 37 degree C for 90 mins; type: functional, organism-based; conditions: 1.5 h
Procedure, shortened: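 Endothelium-denuded transverse aortic rings (3–4 mm) from fed Wistar rats (180–220 g); isometric tension recorded by force transducer. After 60 min equilibration, rings contracted with 30 mM KCl; at stable tension, drug added cumulatively until maximal relaxation or 0.3 mM. Relaxation expressed as % of KCl contraction; EC50 taken from dose–response curves; mean ± SEM (n).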

[7] = species: Rattus norvegicus; assay: Percent residual insulin release in rat pancreatic islets upon incubation with the compound (50 uM) at 37 degree C for 90 mins; type: functional; procedure, shortened: as §1

SMILES	Release [1] [%]	IC50 [2] [µM]	Release [3] [%]	Selectivity [4]	Release [5] [%]	EC50 [6] [µM]	Release [7] [%]
CC(C)NC1=NS(=O)(=O)c2cc(Cl)ccc2N1	90.4	0.73	4.9	49.7	36.2		
CC(C)NC1=NS(=O)(=O)c2cc(F)ccc2N1	96.9	0.76	3.7	56.7	47.3	43.1	
O=S1(=O)N=C(NC2CCC2)Nc2cc(Cl)c(F)cc21	74.5	0.23	12.8	173.5	15.3	39.9	
O=S1(=O)NC(NC2CCC2)=Nc2cc(Cl)c(Br)cc21		1.21	9.5	5.5	57.2	6.6	
O=S1(=O)NC(NC2CC2)=Nc2cc(Cl)c(Cl)cc21		3.34	17.6	>9	92.5	> 30	
O=S1(=O)NC(NC2CCC2)=Nc2cc(Cl)c(Cl)cc21		1.25	8.4	10.1	58.1	12.6	
CCCNC1=NS(=O)(=O)c2cc(Cl)c(Cl)cc2N1		1.37	9.9	3.4	60.2	4.7	
C=CCNC1=Nc2cc(Cl)c(Cl)cc2S(=O)(=O)N1		1.89	13.5	0.63	68.5	1.2	
COc1ccc2c(c1)S(=O)(=O)NC(NC(C)C)=N2		1.75	8.5	156.6	67.6		
CCNC1=NS(=O)(=O)c2cc(OC)c(Cl)cc2N1	85.3	0.48	7.2	16.9	38	8.1	
CC(C)NC1=NS(=O)(=O)c2cc(F)c(NC(C)C)cc2N1						> 200	70.1
CC(C)CNC1=NS(=O)(=O)c2cc(F)c(F)cc2N1		5.68	42.3	>5.3	86.9	> 30	
COc1cc2c(cc1Cl)NC(NC1CCC1)=NS2(=O)=O	90	0.51	9.2	45.9	38.1	23.4	
CC(C)NC1=NS(=O)(=O)c2cc(F)c(Cl)cc2N1	64.4	0.16	7	259.4	5.7	41.5	
CCCNC1=NS(=O)(=O)c2cc(F)c(Cl)cc2N1	92	0.52	7.5	87.1	37.6	45.3	
CCCNC1=NS(=O)(=O)c2cc(F)c(NCCC)cc2N1							104.1
COc1cc2c(cc1Cl)NC(NC(C)C)=NS2(=O)=O	73.8	0.24	7.7	154.2	20.6	37	
CC(C)NC1=NS(=O)(=O)c2cc(Br)ccc2N1	91	0.47	8.1	10.2	34.9	4.8	
CCNC1=NS(=O)(=O)c2cc(Cl)c(Cl)cc2N1	83.4	0.25	9.1	4	8.5	1	
CC(C)NC1=NS(=O)(=O)c2cc(Br)c(Cl)cc2N1	73.3	0.26	7.5	21.5	25.7	5.6	
CC(C)NC1=NS(=O)(=O)c2cc(Cl)c(Cl)cc2N1	84.9	0.28	6.3	8.2	13.2	2.3	
CCNC1=NS(=O)(=O)c2cc(F)c(Cl)cc2N1	73.1	0.2	12.7	212	7.3	42.4	
O=S1(=O)N=C(NC2CCC2)Nc2cc(NC3CCC3)c(F)cc21							88.6
CCCCCCNC1=NS(=O)(=O)c2cc(Cl)c(Cl)cc2N1			95.2			> 300	
CCNC1=NS(=O)(=O)c2cc(Br)c(Cl)cc2N1	79.5	0.27	7.9	12.2	19.7	3.3	
CCNC1=NS(=O)(=O)c2cc(F)c(F)cc2N1	94.5	0.37	10.5	180.3	22	66.7	
CC(C)NC1=NS(=O)(=O)c2cc(F)c(F)cc2N1	81.6	0.3	6.1	341.3	22.9	102	
CC1=Nc2ccc(Cl)cc2S(=O)(=O)N1 [DIAZOXIDE]			73.9	1	87.5		
